Assay results published in ChEMBL document CHEMBL1687906, “Discovery of novel and potent orally active calcium-sensing receptor antagonists that stimulate pulselike parathyroid hormone secretion: synthesis and structure-activity relationships of tetrahydropyrazolopyrimidine derivatives” (J Med Chem, 2011).
≈ marks a conversion by molar mass, not a printed value. Calls of active or inactive are those of the source. The rule behind the calls is not given here.

How the values were obtained:
[1] = Thermodynamic solubility of the compound in aqueous buffer containing 20 mmol/L sodium glycochenodeoxycholate at pH 6.8 by HPLC analysis; type: physicochemical; conditions: aqueous buffer with 20 mmol/L sodium glycochenodeoxycholate
Method in brief: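 Compound added to pH 6.8 aqueous buffer containing 20 mmol/L sodium glycochenodeoxycholate; after incubation, precipitate removed by filtration and filtrate concentration determined by HPLC.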

[2] = target: T1, Extracellular calcium-sensing receptor (Homo sapiens, UniProt P41180); assay: Inhibition of CaSR expressed in CHO cells incubated with compound for 10 mins measured after 1 hr by [35S]GTPgammaS binding assay; type: functional, cell-based
T1 sequence (P41180 whole entry): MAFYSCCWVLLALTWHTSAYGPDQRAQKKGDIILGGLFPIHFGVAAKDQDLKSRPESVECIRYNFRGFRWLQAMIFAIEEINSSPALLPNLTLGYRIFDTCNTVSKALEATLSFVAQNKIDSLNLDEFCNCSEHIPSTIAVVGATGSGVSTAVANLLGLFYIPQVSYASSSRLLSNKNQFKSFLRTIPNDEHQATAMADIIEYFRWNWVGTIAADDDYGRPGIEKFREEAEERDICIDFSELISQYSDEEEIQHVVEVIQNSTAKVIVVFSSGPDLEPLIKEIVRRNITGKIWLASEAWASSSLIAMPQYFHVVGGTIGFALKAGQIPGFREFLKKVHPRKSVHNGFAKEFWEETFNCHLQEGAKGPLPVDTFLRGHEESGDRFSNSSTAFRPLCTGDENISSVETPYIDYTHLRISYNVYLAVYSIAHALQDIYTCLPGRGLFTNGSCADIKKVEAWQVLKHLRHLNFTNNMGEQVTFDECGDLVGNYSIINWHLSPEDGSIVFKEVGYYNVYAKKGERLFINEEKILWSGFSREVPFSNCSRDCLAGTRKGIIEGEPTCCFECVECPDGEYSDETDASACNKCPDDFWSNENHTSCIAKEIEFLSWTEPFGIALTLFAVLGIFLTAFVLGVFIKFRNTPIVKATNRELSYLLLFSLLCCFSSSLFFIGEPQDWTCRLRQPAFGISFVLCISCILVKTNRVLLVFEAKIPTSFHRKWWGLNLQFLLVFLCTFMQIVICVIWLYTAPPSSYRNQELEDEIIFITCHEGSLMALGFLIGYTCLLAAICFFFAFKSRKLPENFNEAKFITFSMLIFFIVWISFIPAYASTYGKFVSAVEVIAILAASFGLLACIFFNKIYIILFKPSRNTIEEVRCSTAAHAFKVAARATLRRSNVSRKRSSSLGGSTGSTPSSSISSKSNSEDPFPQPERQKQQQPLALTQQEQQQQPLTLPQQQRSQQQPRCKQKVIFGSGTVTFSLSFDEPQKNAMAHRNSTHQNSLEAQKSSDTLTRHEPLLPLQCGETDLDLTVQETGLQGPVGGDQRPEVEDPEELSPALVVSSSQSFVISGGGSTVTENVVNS
Method in brief: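 Membranes from CaSR-expressing CHO cells preincubated with compound for 10 min. Binding then run 1 h at room temperature in 20 mM HEPES pH 7.4, 100 mM NaCl, 1 mM MgCl2, 167 μg/mL DTT, 5 μM GDP, 0.4 nM [35S]GTPγS and 6 mM CaCl2. Samples filtered through GF/C and washed with PBS; radioactivity counted by scintillation. IC50 obtained by nonlinear regression.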

[3] = Metabolic stability in rat hepatic microsomes after 20 mins by HPLC/MS analysis; type: ADME; conditions: liver microsomes, read-out: Stability
Method in brief: (§1)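 Hepatic microsomes, 0.2 mg/mL protein, in 50 mmol/L potassium phosphate pH 7.4 with […] test compound. An NADPH-generating system (MgCl2, glucose-6-phosphate, β-NADP+, G6PDH) added at 10% of the reaction volume. Incubated at 37 °C for 0 and 20 min.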

[4] = Metabolic stability in human hepatic microsomes after 20 mins by HPLC/MS analysis; type: ADME; conditions: liver microsomes, read-out: Stability; method in brief: as §1
[5] = system: Caco-2; assay: Apparent permeability across apical to basolateral side of human Caco2 cells at 10 umol/L; type: ADME, cell-based; conditions: caco-2, 10 µM, in the assay text read “basolateral to apical” for “apical to basolateral”
Method in brief: (§2)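 Confluent Caco-2 monolayers on collagen-coated polycarbonate Transwell membranes. Buffer is HBSS with 10 mmol/L HEPES, 15 mmol/L glucose and 1% BSA, pH 7.3-7.5. Compound at 10 μmol/L dosed apically (A-to-B) or basolaterally (B-to-A), 37 °C, 5% CO2. Receivers sampled at 1 and 2 h. Lucifer yellow integrity check and cell-free blank run. LC/MS/MS read-out; Papp calculated; duplicates.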

[6] = system: Caco-2; assay: Apparent permeability across apical to basolateral side in human Caco2 cells at 10 umol/L; type: ADME, cell-based; conditions: caco-2, 10 µM; method in brief: as §2
[7] = system: Rattus norvegicus; assay: Induction of bone formation in osteopenic ovariectomized CD(SD)IGS rat model assessed as distal femur BMD at 10 mg/kg, po administered once daily for 3 months measured after 1 day last post treatment (reference value: 622+/- 7 mg/cm3); type: functional
[8] = Tmax in Crl:CD(SD) rat at 10 mg/kg, po; type: ADME, organism-based; set-up: dose 10 mg/kg, route oral; conditions: in vivo
Method in brief: (§3)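 Nonfasted female Crl:CD(SD) rats, 12 weeks old, n = 3, given 10 mg/kg orally as a 0.5% methylcellulose suspension. Plasma collected at 0.25, 0.5, 1, 2, 4, 8 and 24 h, deproteinized with acetonitrile, diluted with 0.01 mol/L ammonium acetate. Drug measured by HPLC on an ODS column, ammonium acetate/acetonitrile 3/7, 40 °C, UV 262 nm.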

[9] = AUC (0 to 24 hrs) in Crl:CD(SD) rat at 10 mg/kg, po; type: ADME, organism-based; set-up: time < 24 hr, dose 10 mg/kg, route oral; conditions: plasma; method in brief: as §3
[10] = Mean residence time in Crl:CD(SD) rat at 10 mg/kg, po; type: ADME, organism-based; set-up: dose 10 mg/kg, route oral; conditions: in vivo; method in brief: as §3
[11] = system: Rattus norvegicus; assay: Increase of PTH level in rat plasma at 10 mg/kg, po after 30 mins by ELISA; type: functional
[12] = Cmax in Crl:CD(SD) rat at 10 mg/kg, po; type: ADME, organism-based; set-up: dose 10 mg/kg, route oral; conditions: in vivo; method in brief: as §3
[13] = system: Rattus norvegicus; assay: Induction of bone formation in osteopenic ovariectomized CD(SD)IGS rat model assessed as proximal tibia bone mineral density at 10 mg/kg, po administered once daily for 3 months measured after 1 day last post treatment (reference value: 649+/- 8 mg/cm3); type: functional
[14] = system: Rattus norvegicus; assay: Induction of bone formation in osteopenic ovariectomized CD(SD)IGS rat model assessed as plasma osteocalcin level at 10 mg/kg, po administered once daily for 3 months measured after 2 months by RIA (reference value: 21.1+/- 2.4 ng/ml); type: functional
[15] = system: Rattus norvegicus; assay: Increase of PTH level in rat plasma at 10 mg/kg, po after 2 hrs by ELISA; type: functional, organism-based; set-up: dose 10 mg/kg

| solubility thermodynamic [1] | IC50 [2] | Structure (SMILES) | further results |
| --- | --- | --- | --- |
| 202 µg/mL | – | CCC(CC)(NC(=O)c1cnn2c1NC(c1ccccc1)CC2(C)C)c1ccc(Cl)cc1.O=S(=O)(O)O (stereo not drawn) | – |
| 5.4 µg/mL (≈ 11.1 µM) | 5.2 nM | CCOC(=O)c1ccc(C(CC)(CC)NC(=O)c2cnn3c2NC(c2ccccc2)CC3(C)C)cc1 (stereo not drawn) [listing 1 of 2 here] | – |
| – | 12 nM | CCC(=O)Oc1ccc(C(CC)(CC)NC(=O)c2cnn3c2NC(c2ccccc2)CC3(C)C)cc1 (stereo not drawn) | – |
| – | 380 nM | O=C(NC(c1ccccc1)c1ccccc1)c1cnn2c1N[C@H](c1ccccc1)C[C@@H]2C(F)(F)F | – |
| – | 150 nM | CC1(C)CC(c2ccccc2)Nc2c(C(=O)NC(c3ccc(C(F)(F)F)cc3)(C3CCCCC3)C3CCCCC3)cnn21 (stereo not drawn) | – |
| 24.3 µg/mL (≈ 46.5 µM) | 8.5 nM | CCC(CC)(NC(=O)c1cnn2c1NC(c1ccccc1)CC2(C)C)c1ccc(OCc2ccccc2)cc1 (stereo not drawn) | microsomal CLint [3]: 24 µL/min/mg; microsomal CLint [4]: 48 µL/min/mg |
| 59.6 µg/mL (≈ 133 µM) | 6.6 nM | CCC(CC)(NC(=O)c1cnn2c1NC(c1ccccc1)CC2(C)C)c1ccc(OC)cc1 (stereo not drawn) | microsomal CLint [3]: 158 µL/min/mg; microsomal CLint [4]: 67 µL/min/mg |
| – | 12 nM | CCC(CC)(NC(=O)c1cnn2c1NC(c1ccccc1)CC2(C)C)c1ccccc1F (stereo not drawn) | – |
| 164 µg/mL | – | CCC(CC)(NC(=O)c1cnn2c1NC(c1ccccc1)CC2(C)C)c1ccc(Cl)cc1.CS(=O)(=O)O (stereo not drawn) | – |
| 54 µg/mL (≈ 120 µM) | 7.4 nM | CCC(CC)(NC(=O)c1cnn2c1NC(c1ccccc1)CC2(C)C)c1ccc(Cl)cc1 (stereo not drawn) | Papp [5]: 36.8 10^-6 cm/s; microsomal CLint [3]: 57 µL/min/mg; microsomal CLint [4]: 18 µL/min/mg; Papp [6]: 52.6 10^-6 cm/s |
| – | 31 nM | CCC(CC)(NC(=O)c1cnn2c1NC(c1ccccc1)CC2(C)C)c1ccc(OC(C)=O)cc1 (stereo not drawn) | – |
| – | 4.4 nM | CCCC(CCC)(NC(=O)c1cnn2c1NC(c1ccccc1)CC2(C)C)c1ccc(C(F)(F)F)cc1 (stereo not drawn) | – |
| 140 µg/mL | 4.9 nM | CCC(CC)(NC(=O)c1cnn2c1NC(c1ccccc1)CC2(C)C)c1ccc(C)cc1.Cl (racemic) | Papp [5]: 42.7 10^-6 cm/s; Activity [7]: 660 mg/cm3; Tmax [8]: 0.67 h; AUC(0-t) at 24 h [9]: 2460 ng·h/mL; MRT [10]: 5.65 h; Activity [11]: 120 pg/mL; Cmax [12]: 374 ng/mL; Activity [13]: 700 mg/cm3; Activity [14]: 28.4 ng/mL; Papp [6]: 58.9 10^-6 cm/s |
| – | – | CCC(CC)(NC(=O)c1cnn2c1NC(c1ccccc1)CC2(C)C)c1ccc(C)cc1 (racemic) | Activity [15]: inactive |
| 118 µg/mL | – | CCC(CC)(NC(=O)c1cnn2c1NC(c1ccccc1)CC2(C)C)c1ccc(C)cc1.CS(=O)(=O)O (stereo not drawn) | – |
| 202 µg/mL | – | CC(=O)O.CCC(CC)(NC(=O)c1cnn2c1NC(c1ccccc1)CC2(C)C)c1ccc(Cl)cc1 (stereo not drawn) | – |

| solubility thermodynamic [1] | IC50 [2] | Structure (SMILES) | further results |
| --- | --- | --- | --- |
| – | 2900 nM | O=C(NCc1ccc(C(F)(F)F)cc1)c1cnn2c1N[C@H](c1ccccc1)C[C@@H]2C(F)(F)F | – |
| – | – | CCOC(=O)c1ccc(C(CC)(CC)NC(=O)c2cnn3c2NC(c2ccccc2)CC3(C)C)cc1 (stereo not drawn) [listing 2 of 2 here] | microsomal CLint [3]: 138 µL/min/mg; microsomal CLint [4]: 91 µL/min/mg |
| 8.5 µg/mL (≈ 19.6 µM) | 7.3 nM | CCC(CC)(NC(=O)c1cnn2c1NC(c1ccccc1)CC2(C)C)c1ccc(F)cc1 (stereo not drawn) | microsomal CLint [3]: 129 µL/min/mg; microsomal CLint [4]: 89 µL/min/mg |
| – | 30 nM | CC(C)C(NC(=O)c1cnn2c1NC(c1ccccc1)CC2(C)C)(c1ccc(C(F)(F)F)cc1)C(C)C (stereo not drawn) | – |
| – | 17 nM | CCC(CC)(NC(=O)c1cnn2c1NC(c1ccccc1)CC2(C)C)c1cccc(Cl)c1 (stereo not drawn) | – |
| 4.6 µg/mL (≈ 9.49 µM) | 7.6 nM | CCC(CC)(NC(=O)c1cnn2c1NC(c1ccccc1)CC2(C)C)c1ccc(C(F)(F)F)cc1 (stereo not drawn) | Papp [5]: 24.2 10^-6 cm/s; microsomal CLint [3]: 13 µL/min/mg; microsomal CLint [4]: 14 µL/min/mg; Papp [6]: 32.7 10^-6 cm/s |
| – | 14 nM | CCC(CC)(NC(=O)c1cnn2c1NC(c1ccccc1)CC2(C)C)c1ccc(COC(C)=O)cc1 (stereo not drawn) | – |
| – | 25 nM | CCC(CC)(NC(=O)c1cnn2c1NC(c1ccccc1)CC2(C)C)c1cccc(F)c1 (stereo not drawn) | – |
| 22.3 µg/mL (≈ 53.5 µM) | 3.4 nM | CCC(CC)(NC(=O)c1cnn2c1NC(c1ccccc1)CC2(C)C)c1ccccc1 (stereo not drawn) | microsomal CLint [3]: 215 µL/min/mg; microsomal CLint [4]: 209 µL/min/mg |
| – | 23 nM | CCCCC(CCCC)(NC(=O)c1cnn2c1NC(c1ccccc1)CC2(C)C)c1ccc(C(F)(F)F)cc1 (stereo not drawn) | – |
| 15.6 µg/mL (≈ 36.2 µM) | 5.5 nM | CCC(CC)(NC(=O)c1cnn2c1NC(c1ccccc1)CC2(C)C)c1ccc(C)cc1 (stereo not drawn) | microsomal CLint [3]: 164 µL/min/mg; microsomal CLint [4]: 122 µL/min/mg |
| – | 2.3 nM | CCC(CC)(NC(=O)c1cnn2c1N[C@@H](c1ccccc1)CC2(C)C)c1ccc(C)cc1 | – |
| 126 µg/mL | – | CCC(CC)(NC(=O)c1cnn2c1NC(c1ccccc1)CC2(C)C)c1ccc(Cl)cc1.Cl (stereo not drawn) | Tmax [8]: 0.67 h; AUC(0-t) at 24 h [9]: 2460 ng·h/mL; MRT [10]: 5.65 h; Cmax [12]: 374 ng/mL |
| – | 31 nM | CCC(CC)(NC(=O)c1cnn2c1N[C@H](c1ccccc1)CC2(C)C)c1ccc(C)cc1 | – |
| – | 3.5 nM | CC(C)(NC(=O)c1cnn2c1NC(c1ccccc1)CC2(C)C)c1ccc(C(F)(F)F)cc1 (stereo not drawn) | – |
